# A selection: hits, their analogues and other compounds. The true share with any hit is near 2.3%.
# ADAM17 inh: inhibitors of human ADAM17; 0.83% of 370,000 active; recombinant ADAM17, EDANS/DABCYL FRET peptide cleavage; P78536; AID 720648; inhibition, % at 6.95 µM;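 active = inhibition above the mean of compounds lying between control limits plus 3 SD, set per campaign, cut at about 8.5% in these data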;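 also: 0% = DMSO-only wells as the low control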
# PLCb3 inh: inhibitors of human phospholipase C beta3; inhibition, % at 12.2 µM; AID 720704; Purified PLC-beta3, fluorogenic substrate, fluorescence; Q01970; 0.18% of 370,000 active; in the data active = inhibition above about 11%;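 also: 0% = median of compound wells on plate and 100% = full blocker control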
# Target sequence (Q01970 whole entry, looked up): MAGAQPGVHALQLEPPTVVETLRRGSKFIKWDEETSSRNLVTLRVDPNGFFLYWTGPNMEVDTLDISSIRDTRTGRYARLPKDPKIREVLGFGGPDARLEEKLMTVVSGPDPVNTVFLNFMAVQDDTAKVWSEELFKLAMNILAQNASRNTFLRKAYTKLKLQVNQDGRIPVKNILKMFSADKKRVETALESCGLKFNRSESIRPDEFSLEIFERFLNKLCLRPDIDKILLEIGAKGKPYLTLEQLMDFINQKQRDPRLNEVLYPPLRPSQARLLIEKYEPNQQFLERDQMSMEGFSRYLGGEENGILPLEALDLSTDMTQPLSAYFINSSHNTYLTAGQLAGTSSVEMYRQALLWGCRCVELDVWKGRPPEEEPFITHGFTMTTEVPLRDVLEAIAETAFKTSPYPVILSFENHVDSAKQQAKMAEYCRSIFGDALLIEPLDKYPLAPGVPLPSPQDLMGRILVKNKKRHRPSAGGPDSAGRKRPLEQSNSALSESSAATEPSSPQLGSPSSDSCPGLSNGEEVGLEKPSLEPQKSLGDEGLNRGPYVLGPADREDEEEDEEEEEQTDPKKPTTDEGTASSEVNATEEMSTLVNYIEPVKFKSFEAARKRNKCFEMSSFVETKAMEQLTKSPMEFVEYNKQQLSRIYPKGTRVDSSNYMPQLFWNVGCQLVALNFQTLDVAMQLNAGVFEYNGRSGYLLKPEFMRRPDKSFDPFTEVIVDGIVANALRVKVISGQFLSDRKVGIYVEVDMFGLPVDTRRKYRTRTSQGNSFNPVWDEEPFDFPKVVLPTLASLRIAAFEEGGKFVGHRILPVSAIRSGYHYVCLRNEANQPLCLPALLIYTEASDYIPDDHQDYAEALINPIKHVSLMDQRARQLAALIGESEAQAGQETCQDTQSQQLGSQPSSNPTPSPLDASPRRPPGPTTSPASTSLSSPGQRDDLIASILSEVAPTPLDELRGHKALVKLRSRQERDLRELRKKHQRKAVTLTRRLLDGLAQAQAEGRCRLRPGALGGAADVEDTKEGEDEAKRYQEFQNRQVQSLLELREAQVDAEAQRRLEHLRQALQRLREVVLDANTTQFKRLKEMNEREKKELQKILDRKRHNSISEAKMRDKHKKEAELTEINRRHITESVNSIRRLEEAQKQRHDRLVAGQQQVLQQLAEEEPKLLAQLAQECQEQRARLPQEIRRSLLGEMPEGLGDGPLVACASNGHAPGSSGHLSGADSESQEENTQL
# PLC-gamma1 inh: PLC-gamma1 (human) inhibition, primary screen | P19174 | purified PLC-gamma1, fluorogenic substrate, fluorescence | inhibition, % at 12.2 µM | 0.84% of 370,000 active | AID 720700; in the data active = inhibition above about 9.5%
# TbMetRS inhib: blocks T. brucei methionyl-tRNA synthetase activity; purified T. brucei MetRS, ATP depletion, Kinase-Glo luminescence; inhibition, % at 11.9 µM; AID 624268; 0.4% of 360,000 active;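 active = inhibition above a per-plate cutoff of the control wells' mean inhibition plus 3 SD, cut at about 5.5% in these data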;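 also: 0% = DMSO wells median and 100% = median of wells with control inhibitor compound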
#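 Material: T. brucei methionyl-tRNA synthetase, purified; reagent: substrates ATP, L-methionine and bulk Escherichia coli tRNA; dosing: 11.9 µM single point; timing: 15 min plus 2 h at 25 °C; detection: luminescence of leftover ATP; evaluation: % inhibition; control set: DMSO-only wells as low control; replicates: singlicate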
# ADAM10 inh: inhibits human ADAM10. O14672. recombinant ADAM10, EDANS/DABCYL FRET peptide cleavage, 3 h. inhibition, % at 7 µM. 0.62% of 370,000 active. AID 720582;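 active = inhibition above a per-campaign cutoff equal to the mean of compounds falling between control-based bounds plus 3 SD, cut at about 20% in these data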;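 also: 0% = DMSO wells while the 100% control is not disclosed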
# ADAM10 ctr: ADAM10 inhibition, counter-screen for ADAM17 exosite hits; shares compounds with ADAM17 inh; recombinant ADAM10, EDANS/DABCYL FRET peptide cleavage, 3 h; inhibition, % at 6.95 µM; 47% of 2,900 active;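 active = mean inhibition over the triplicate runs exceeds the activity threshold set in the earlier primary screen, cut at about 20% in these data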;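 also: 0% = DMSO wells and 100% = marimastat wells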
# ADAM17 confirm: human ADAM17 inhibition, confirmation | 65% of 2,900 active | shares compounds with ADAM17 inh | inhibition, % at 6.95 µM | recombinant ADAM17, EDANS/DABCYL QFRET peptide cleavage;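 active = mean inhibition across replicates above the hit cutoff set in the primary screen, cut at about 8.5% in these data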;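 also: 0% = DMSO wells and 100% = marimastat wells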
# * marks the source's active call; other numbers are inactive results; / = no result given.
SMILES,ADAM17 inh,PLCb3 inh,PLC-gamma1 inh,TbMetRS inhib,ADAM10 inh,ADAM10 ctr,ADAM17 confirm
OC(CNC1CCCCC1)COCCOc1ccc(Br)cc1 (stereo unspecified),2,6,4,0,3,/,/
CN(CC(=O)Nc1ccc(S(=O)(=O)N2CCCC2)cc1)Cc1cccc(Cl)c1Cl,10*,-1,-1,0,14,8,8
O=S(=O)(Nc1ccc(O)c(Sc2nc3ccccc3s2)c1)c1cccc2ccccc12,9.0*,0,2,0,18,42*,22*
CC(CCN1CCC(C(O)(c2ccccc2)c2ccccc2)CC1)Oc1ccc(C#N)c(F)c1 (stereo unspecified),1,2,3,/,2,/,/
C#CCCCN([C@H](C(=O)OC)C(C)C)S(=O)(=O)c1ccccc1Br,8,4,2,/,5,/,/
O=C1OC(c2ccccc2)(c2ccc3cc(O)ccc3c2)c2ccccc21 (stereo unspecified),10*,0,4,0,19,25*,13*
CC(C)(C)S(=O)N1Cc2cc(C(=O)NCC(F)(F)F)nc(-c3cccc(-c4cccc(F)c4)c3)c2[C@H]1CCO (stereo partly specified),10*,0,3,-1,17,20*,11*
Cc1ccc(O)c(Cc2cc(C)cc(Cc3cc(C)ccc3O)c2O)c1,9.4*,1,1,0,11,30*,14*
CCCCC(=O)Oc1c(S(=O)(=O)c2ccccc2)c(C)nn1C(C)(C)C,0,-4,4,-1,-1,/,/
C[C@@H]1CN([C@H](C)CO)C(=O)c2cc(NS(=O)(=O)c3ccccc3)ccc2O[C@@H](C)CCCCO[C@@H]1CN(C)Cc1ccc(Cl)c(Cl)c1,-2,3,0,/,-1,/,/
N#CCCN(C(=O)COC(=O)c1cccc(S(=O)(=O)Nc2ccc([N+](=O)[O-])cc2)c1)c1ccccc1,9.2*,0,2,-1,14,6,8
O=C(NC(c1cccnc1)c1ccc2c(c1)OCO2)C1CCN(CCOc2ccc(Cl)cc2Cl)CC1 (stereo unspecified),-2,-1,0,1,-5,/,/
Cc1ccc([C@H]2N[C@]3(CCCN(Cc4ccc(F)cc4)C3=O)[C@H]3C(=O)N(C)C(=O)[C@@H]23)cc1,-2,0,1,-1,-8,/,/
O=C(Nc1ccc2c(c1)OCO2)C1Cc2c(-c3ccccc3Oc3ccccc3)ccnc2O1 (stereo unspecified),8.9*,-1,-3,0,4,20*,9.7*
C=CCC[C@H](Cc1ccc(F)cc1)C(=O)O[C@H](CNC(=O)[C@@H](CC=C)CC(=O)N(CCO)Cc1ccccc1)c1ccccc1,11*,1,0,1,14,45*,22*
CC(C)(C)S(=O)(=O)N1Cc2cc(CO)cc(CCO)c2[C@@H]1CCO,2,-3,-2,0,-2,/,/
COc1ccc(C)cc1NC(=O)CSc1nnc(CC(=O)Nc2ccccc2C)n1C,8.7*,2,6,-1,7,3,0
O=C(Nc1cccc(Cl)c1)c1cccc(Oc2ccc([N+](=O)[O-])cc2Cl)c1,9.7*,4,6,-2,16,23*,15*
COC(=O)[C@]1(CNC(=O)C(C)(C)C)CC(=O)N(Cc2ccc(Cl)cc2)[C@@H]1c1ccc(OC)cc1,3,5,3,/,8,/,/
Cc1ccc(-n2c(C3CC3c3ccc(Cl)cc3)n[nH]c2=S)cc1 (stereo unspecified),12*,0,1,0,16,16,12*
O=C(Nc1ccc(N2CCOCC2)cc1)c1ccc(Cl)c(S(=O)(=O)N2CCCCC2)c1,-1,-2,2,-1,-7,/,/
CCCOC(=O)c1ccc(Oc2c(-c3ccc(OC)cc3O)n[nH]c2C)cc1,5,0,-1,-1,17,/,/
CC(=O)N1c2ccc(S(=O)(=O)N3c4ccccc4CC3C)cc2CC1C (stereo unspecified),0,-7,2,-1,14,/,/
CC(C)c1ccc(NC(=O)O[C@H]2CC[C@@]34CCCN3C(=O)CCC[C@H]4[C@H]2C)cc1,2,2,0,/,11,/,/
CCOC(=O)C1=C(C)N(CCCCCC(=O)O)C(=O)NC1c1ccccc1OC(=O)c1cccs1 (stereo unspecified),10*,2,6,/,5,-1,4
CCOC(=O)CSC1=C(C#N)C(=O)NC(c2ccc(OC)c(OC)c2)S1 (stereo unspecified),-2,2,3,-1,3,/,/
